HIF activator = HIF pathway transcriptional activation; U2OS HRE-luciferase reporter, luminescence; normalized: DMSO 0%, desferrioxamine 100%; activation, % at 7.5 µM (by protocol); hit rate 0.32% among 300,000; AID 1910;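 active = mean activation of at least 10% of the iron chelator positive control signal, with at least half of replicates also reaching 10%; inconclusive = mean and replicate majority disagree about reaching 10%; inactive = mean and most replicates under 10%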
ARNT TACC3 PPI = disruptors of human ARNT/TACC3 interaction; Q9Y6A5; AlphaScreen His-ARNT PAS-B/GST-TACC3 binding, luminescence; TACC3 fragment carries E629A point mutation; inhibition, % at 9.99 µM; hit rate 0.66% among 390,000; AID 623870;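 active = mean inhibition of replicates at least 50% and at least half of replicates each reaching 50%; inconclusive = half or more replicates reach 50% but mean below 50%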;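 note: 0% = complete ARNT plus TACC3 wells and 100% = ARNT alone without TACC3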
T cruzi inh = blocks replication of Trypanosoma cruzi | T. cruzi beta-gal in NIH3T3, luminescence, 90 h | inhibition, % (test concentration not listed) | hit rate 1.4% among 300,000 | AID 1885;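 active = mean inhibition across valid replicates above about 55%, limit read from the data; inconclusive = mean below that limit but half or more replicates reach it; inactive = mean below it, under half of replicates reach it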;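 note: signal also drops with host cell toxicity which is not excluded here; 0% = plate median of DMSO wells and 100% = zero luminescence signal; higher percent means less beta-gal luminescence so fewer parasites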
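System: NIH/3T3 fibroblasts plus reporter T. cruzi. Medium: DMEM plus 2% FBS. Probe or stimulus: 5000 reporter trypomastigotes per well. Compound: single 50 nL compound addition per well in DMSO. Incubation: co-culture of at least 90 h after 3 h attachment. Detection: GalScreen β-gal luminescence, detergent lysis, 60 min. Evaluation: parasite load inhibition, %.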
AI-2 QS modul = Vibrio harveyi AI-2 quorum sensing modulation. Vibrio harveyi JMH597 AI-2 luminescence/OD600 ratio, 9 h; hits give low values; strain lacks LuxN and CqsS sensors; 0 = neutral-control median. activity change, % at 7.5 µM. hit rate 0.4% among 300,000. AID 2094; in the data active = activity change below about -75%, passing the limit was not always enough; inconclusive = no clear call, values can overlap the other calls;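 note: luminescence divided by OD600 gain over 9 h not by final OD600 alone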
Numbers without * were called inactive; ? = inconclusive; nt = no result given. In the library only some 2% were active in any assay of this set; here they are far more common.

SMILES	HIF activator	ARNT TACC3 PPI	T cruzi inh	AI-2 QS modul
COc1ccc(/C=C(\C#N)c2nc3ccccc3[nH]2)cc1O	13.0*	-8.1	-1.3	9.5
CO[C@@H]1CN(C)C(=O)c2ccc(NC(=O)C3CCC3)cc2OC[C@H](C)N(Cc2ccc(F)cc2)C[C@@H]1C	nt	-4.1	nt	nt
O=C(NCC[C@@H]1CC[C@H](NS(=O)(=O)c2cccc(F)c2)[C@H](CO)O1)C1CCC1	nt	-5.5	nt	nt
COc1ccc(OC)c(NC(=O)CCC(=O)N(Cc2ccc(OC)c(OC)c2)c2nccs2)c1	0.0	-1.9	-8.4	10.6
CC(=O)Nc1ccc(Nc2cc(C(C)C)nc3c(-c4ccccc4)c(C)nn23)cc1	-0.6	-19.3	67.6*	-3.6
Cc1ccc(OCC(=O)Nc2cc(S(=O)(=O)N3CCCCC3)ccc2N2CCN(C)CC2)c(C)c1	-0.1	5.8	59.9*	-14.9
Cc1cc(NC(=O)CN2C(=O)NC(C)(c3ccc(OC(F)F)cc3)C2=O)no1 (centres undefined)	-0.2	5.4	-11.5	-74.2
CC1(C)C2CCC1(C)C(OCC[N+](C)(C)CC(=O)OC1CCCCC1)C2 (centres undefined)	-0.1	3.2	63.1*	3.9
Fc1ccccc1Nc1nc(-c2ccncc2)nc2ccccc12	-0.3	-6.4	55.2*	14.8
CO[C@H]1CN(C)C(=O)c2ccc(NS(=O)(=O)c3ccccc3F)cc2OC[C@@H](C)NC[C@@H]1C	nt	-3.8	nt	nt
c1ccc(Cc2ccc(OCCCNC3CCCC3)cc2)cc1	-0.6	nt	67.2*	-12.8
CCNc1nc(NCC)nc(N(C)N)n1	-1.1	70.2*	-8.3	16.2
CCOC(=O)c1c[nH]c2ccc3ccccc3c2c1=O	-1.8	-4.0	-3.8	24.1
O=C(c1ccc(Br)cc1)c1cn[nH]c1-c1ccccc1O	-1.9	-2.1	8.9	-80.8*
Cc1cc(C)c(S(=O)(=O)c2ccccc2C)c(Cl)n1	0.2	-3.8	54.8*	10.2
O=[N+]([O-])c1cccnc1N1CCN(c2ccccc2F)CC1	1.3	9.7	9.7	8.8
C[C@@H]1CCCCO[C@@H](CN(C)S(=O)(=O)c2ccc(Cl)cc2)[C@H](C)CN([C@H](C)CO)C(=O)c2cc(NC(=O)CCCN(C)C)ccc2O1	nt	9.6	nt	nt
O=C(O)COc1ccccc1/C=N/NC(=O)c1cc(-c2ccc(F)cc2)nc2ccccc12	-0.4	47.0*	0.8	15.4
CCOc1ccccc1NC(=O)C(CC)Sc1nc2ccncc2[nH]1 (centres undefined)	-0.1	1.2	11.7	-25.7
C[C@@H]1CN([C@H](C)CO)C(=O)c2cc(NS(=O)(=O)c3cccs3)ccc2O[C@H]1CN(C)Cc1ccc(Oc2ccccc2)cc1	nt	-5.7	nt	nt
CN1CCc2c(sc3c2c(=O)n(-c2ccccc2)c2nnc(SCc4ccc(Cl)cc4)n32)C1	0.1	3.8	61.0*	15.4
C/C(CC(=O)Nc1ccc(N(C)C)cc1)=N\NC(=O)c1ccccn1	nt	51.7*	nt	8.7
COc1ccc(CN(C)C2CCN(C)CC2)cc1OC	-0.6	-4.6	4.9	nt
CCOC(=O)C1=C(CC)Nc2ccccc2N=C1NC(=O)Nc1ccc(Cl)c(Cl)c1	0.4	nt	60.9*	-32.0
O=S(=O)(O)c1cccc2c(N=Nc3ccc(O)c4ncccc34)cccc12	-2.1	72.8*	-4.7	7.2
SMILES	HIF activator	ARNT TACC3 PPI	T cruzi inh	AI-2 QS modul
Clc1ccc(-c2ccc(SCc3ccccn3)nn2)cc1	5.2	-2.0	2.9	-5.3
CO[C@@H]1CN(C)C(=O)c2ccc(NC(=O)C3CCOCC3)cc2OC[C@@H](C)N(C)C[C@@H]1C	nt	-15.8	nt	nt
O=[N+]([O-])c1cccc(C(=Nc2ccccc2)NO)c1	0.4	0.8	-20.1	-33.0
O=C(C[C@H]1CC[C@H]2[C@@H](COC[C@@H](O)CN2C(=O)Nc2ccc(Cl)cc2)O1)NCC1CCCCC1	nt	1.2	nt	nt
C/C=C/c1ccc([C@H]2[C@@H](CN(C)C(=O)CC)N(C(=O)NCCC)[C@H]2CO)cc1	nt	-2.3	nt	nt
CS(=O)(=O)c1ccc(S(=O)CC(=O)OCc2ccccc2)c([N+](=O)[O-])c1 (centres undefined)	0.6	0.9	56.1*	94.6
CC(C)NC(=O)N(C)C[C@@H]1Oc2ccc(NC(=O)Nc3ccc(F)cc3)cc2C(=O)N([C@H](C)CO)C[C@H]1C	nt	-4.9	nt	nt
CCCNC(=O)C[C@H]1CC[C@@H]2[C@H](COC[C@H](O)CN2C(=O)Nc2cccc(Cl)c2)O1	nt	-3.2	nt	nt
COc1ccc(CN2CCCC(CNC(=O)c3ccc(F)cc3)C2)c(C)c1C (centres undefined)	-0.3	-1.1	70.6*	2.1
Cc1ccc([N+](=O)[O-])cc1NC(=O)c1ccc(CSc2ccccc2)cc1	0.2	7.8	-2.9	8.0
Clc1ccc(OCc2nc3ccccc3[nH]2)cc1	3.3	2.9	-18.6	30.3
CCOC(=O)c1sc2nc(CSc3ccccc3)nc(N3CCC(C(N)=O)CC3)c2c1C	-1.0	0.2	59.2*	19.9
C[C@H]1CN([C@@H](C)CO)C(=O)Cc2cc(NC(=O)Cc3ccccc3)ccc2O[C@@H]1CN(C)CC1CCCCC1	nt	0.5	nt	nt
COc1ccc(S(=O)(=O)N(C)C[C@@H]2Oc3ccc(NC(=O)Cn4cnnn4)cc3C(=O)N([C@@H](C)CO)C[C@@H]2C)cc1	nt	-5.3	nt	nt
Cc1ccc2sc(N(CCCN(C)C)C(=O)c3ccc(S(=O)(=O)N(C)C)cc3)nc2c1C	0.1	7.0	37.9	6.6
N#Cc1ccc(OCCOCCNC2CCCC2)cc1	-0.2	1.5	66.9*	26.6
CC(C)NC(=O)N(C)C[C@@H]1Oc2ccc(N(C)C)cc2CC(=O)N([C@H](C)CO)C[C@H]1C	nt	47.6*	nt	nt
COc1cc(C2C=C(C34CC5CC(CC(C5)C3)C4)NC(=S)N2)cc(OC)c1OC (centres undefined)	0.0	-1.9	24.1	11.0
O=[N+]([O-])c1cccc(C(=Nc2ccccc2Cl)NO)c1	-0.1	12.7	10.8	-90.9*
Cc1c(C(=O)Nc2cc(S(=O)(=O)N3CCOCC3)ccc2N2CCOCC2)oc2ccccc12	-0.7	-5.6	74.7*	0.1
O=C(NCc1ccco1)c1cc2n(n1)C(C(F)(F)F)CC(c1ccc(Cl)c(Cl)c1)N2 (centres undefined)	-0.1	2.1	55.4*	6.0
COCCCn1c(=N)c(C(N)=S)cc2c(=O)n3cccc(C)c3nc21	0.8	13.0	68.0*	9.0
CO[C@H](CN(C)S(=O)(=O)c1cccc(Cl)c1)[C@@H](C)CN([C@@H](C)CO)S(=O)(=O)c1cccc(Cl)c1	nt	-3.7	nt	nt
CCC(=O)Nc1ccc2nc(C)n(CC(=O)Nc3ccccc3)c(=O)c2c1	0.0	-4.9	4.2	12.0
S=C1NC2=C(CCCC2=C2SCCS2)C(c2ccccc2)N1 (centres undefined)	69.3*	1.2	28.4	38.0
O=c1[nH]c(-c2ccccn2)nc2sc(-c3ccccc3)cc12	72.1*	12.4	54.8*	28.5
C[C@H]1CN([C@@H](C)CO)C(=O)c2cccc(NC(=O)Nc3ccc4c(c3)OCO4)c2O[C@H]1CN(C)Cc1ccncc1	nt	3.0	nt	nt

Compound activity deposited in PubChem by Broad Institute.
